Assays:
[1] = Selectivity index, ratio of CC50 for HFF to EC50 for inhibition of HSV2 replication in HFF cells; format: toxicity, cell-based; conditions: human; for selectivity ratio: HFF cells, read-out: Ratio CC50/EC50
[2] = (§1) Cytotoxicity in HFF cells incubated for 7 days by CellTiter-Glo assay; format: cell-based; conditions: human, HFF cells; time 7 day
[3] = Inhibition of HSV2 replication in HFF cells incubated for 7 days; format: functional, cell-based, Human alphaherpesvirus 2
[4] = Selectivity index, ratio of CC50 for HEK293 cells to EC50 for inhibition of HPV-16 DNA amplification in HEK293 cells
How it was run: (§2)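 Ratio CC50/EC50 in HEK-293 cells. CC50 is by CellTiter-Glo. EC50 is by qPCR of HPV-11 or HPV-16 ori-plasmid amplification in cells cotransfected with type-matched E1/E2 expression vectors.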

[5] = Inhibition of HPV-16 DNA amplification in C-33-A cells incubated for 48 hrs by luciferase reporter gene assay; format: functional, cell-based, Human papillomavirus 16
How it was run: (§3)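 HPV-negative cervical cancer C33A cells transiently transfected with type-matched HPV-11, -16 or -18 E1 and E2 expression vectors plus an ori-plasmid carrying a NanoLuc reporter. After drug dilutions and incubation, ori-plasmid replication is read as the rise in luciferase activity and EC50 is determined. Cytotoxicity (CC50) is measured in C33A cells by CellTiter-Glo.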

[6] = Cytotoxicity in human PBMC cells; format: cell-based
How it was run: (§4)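 Human PBMCs infected with a clinical HIV-1 isolate, with AZT as positive control. EC50 and CC50 reported as mean ± SD of three replicates; selectivity index = CC50/EC50.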

[7] = Inhibition of HPV-11 DNA amplification in HEK293 cells incubated for 48 hrs by qPCR analysis; format: functional, cell-based, human papillomavirus 11
How it was run: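 HEK-293 cells cotransfected with an HPV-11 origin-containing plasmid and HPV-11 E1 and E2 expression vectors, then exposed to drug dilutions and incubated. Ori-plasmid amplification is measured by quantitative real-time PCR and EC50 is calculated. At least three independent experiments.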

[8] = Selectivity index, ratio of CC50 for C-33-A cells to EC50 for inhibition of HPV-16 DNA amplification in C-33-A cells
How it was run: (§5)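 Ratio CC50/EC50. CC50 is from CellTiter-Glo in C33A cells. EC50 is from NanoLuc luciferase readout of HPV ori-plasmid replication in C33A cells cotransfected with type-matched E1/E2 vectors.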

[9] = Selectivity index, ratio of CC50 for C-33-A cells to EC50 for inhibition of HPV-18 DNA amplification in C-33-A cells; how it was run: as §5
[10] = Selectivity index, ratio of CC50 for HEK293 cells to EC50 for inhibition of HPV-11 DNA amplification in HEK293 cells; how it was run: as §2
[11] = Selectivity index, ratio of CC50 for C-33-A cells to EC90 for inhibition of HPV-16 DNA amplification in C-33-A cells
How it was run: (§6)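 Ratio CC50/EC90. CC50 is from CellTiter-Glo cytotoxicity in C33A cells. EC90 is from NanoLuc luciferase readout of HPV-16 or -18 ori-plasmid replication in C33A cells cotransfected with type-matched E1/E2 vectors.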

HFF = assay: as §1; format: cell-based; conditions: human, hff, 168 h; time 7 day
[12] = Selectivity index, ratio of CC50 for C-33-A cells to EC90 for inhibition of HPV-11 DNA amplification in C-33-A cells
[13] = Inhibition of HIV1 92US727 replication in PHA-P-stimulated human PBMCs incubated for 7 days by reverse transcriptase activity based assay; format: functional, cell-based, Human immunodeficiency virus 1, PBMC
How it was run: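 Human PBMCs infected with a clinical HIV-1 isolate, with AZT as the positive control. Results are the mean of three replicates.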

HEK293 = assay: Cytotoxicity in HEK293 cells by CellTiter-Glo assay; conditions: human, hek293
[14] = Inhibition of HPV-16 DNA amplification in HEK293 cells incubated for 48 hrs by qPCR analysis; format: functional, cell-based, Human papillomavirus 16
How it was run: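 HEK-293 cells cotransfected with an HPV-16 origin-containing plasmid and HPV-16 E1 and E2 expression vectors, then treated with drug dilutions and incubated. Ori-plasmid amplification quantified by real-time qPCR; EC50 calculated from at least three independent experiments.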

[15] = Selectivity index, ratio of CC50 for C-33-A cells to EC50 for inhibition of HPV-11 DNA amplification in C-33-A cells; how it was run: as §5
[16] = Inhibition of HPV-18 DNA amplification in C-33-A cells incubated for 48 hrs by luciferase reporter gene assay; format: functional, cell-based, human papillomavirus 18; how it was run: as §3
[17] = Selectivity index, ratio of CC50 for C-33-A cells to EC90 for inhibition of HPV-18 DNA amplification in C-33-A cells; how it was run: as §6
[18] = Inhibition of HPV-11 DNA amplification in C-33-A cells incubated for 48 hrs by luciferase reporter gene assay; format: functional, cell-based, human papillomavirus 11; how it was run: as §3
[19] = (§7) Cytotoxicity in human C-33-A cells by CellTiter-Glo reagent assay; format: cell-based; conditions: C-33-A cells; how it was run: as §3
[20] = Cytotoxicity in HEK293 cells by CellTiter-Glo assay; conditions: human, HEK293 cells
[21] = Selectivity index, ratio of CC50 for human PBMC to EC50 for inhibition of HIV1 92US727 replication in PHA-P-stimulated human PBMCs; format: toxicity; conditions: for selectivity ratio: PBMCs, read-out: Ratio CC50/EC50; how it was run: as §4
C-33-A = assay: as §7; format: cell-based; conditions: c-33-a; how it was run: as §3
human papillomavirus 11 = assay: Potency index, ratio of EC50 for cidofovir to EC50 for test compound for inhibition of HPV-11 DNA amplification in C-33-A cells incubated for 48 hrs by luciferase reporter gene assay; format: functional
[22] = Stability in MEM supplemented with either normal or heat inactivated 10% FBS assessed as compound remaining at 37 degC after 38 days by reverse phase HPLC analysis; conditions: time 38.0 day
How it was run: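 Compound incubated at 37 °C in MEM with 10% FBS, either normal or heat-inactivated. After 38 days, analysed by reverse-phase HPLC on a polar RP column with a water/methanol gradient at 0.8 mL/min. Remaining parent and monoester degradation product quantified as peak area.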

[23] = Drug uptake in HFF cells at 1 uM incubated for 1 to 48 hrs using [14C]-labelled compound by liquid scintillation counting; format: ADME, cell-based; conditions: human, TDE = time-dependent effect, time 1-48 hrs
How it was run: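 HFF cells exposed to 1 μM [14C]-labelled compound for 1 to 48 h. Cell-associated radioactivity measured in duplicate to assess uptake.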

[24] = Human alphaherpesvirus 2, HFF, 168 h
[25] = Human papillomavirus 16, C-33-A, 48 h
[26] = human papillomavirus 18, C-33-A, 48 h
[27] = human papillomavirus 11, C-33-A, 48 h
[28] = Human immunodeficiency virus 1, 92US727, PBMC, 168 h

Nc1nc2c(ncn2COCCO)c(=O)[nH]1 [ACYCLOVIR]
selectivity ratio [1]: > 300 | CC50 at 168 h [2]: > 300000 nM | EC50 [3, 24]: 990 nM

CCCCCCCCCCCCCCCCCCOCCOP(=O)(COCCn1cnc2c(=O)[nH]c(N)nc21)OCc1ccccc1 (stereo in doubt; form 2)
Ratio CC50/EC50 [4]: 230 | EC50 ([5]; c-33-a): 140 nM | EC90 ([5]; time 48 hrs): 890 nM | CC50 ([6]; pbmc): 70 nM | EC50 [7]: 400 nM | Ratio CC50/EC50 [8]: >71 | Ratio CC50/EC50 [9]: >130 | Ratio CC50/EC50 [10]: 230 | Ratio CC50/EC50 [1]: 160 | Ratio [11]: >11 | CC50 (HFF): 5400 nM | Ratio [12]: >7 | EC50 ([13]; pbmc): 4 nM | CC50 (HEK293): 91000 nM | EC50 [14]: 390 nM | Ratio CC50/EC50 [15]: >24 | EC50 ([16]; c-33-a): 80 nM | EC90 ([16]; time 48 hrs): 720 nM | EC50 ([3]; hff): 33 nM | Ratio [17]: >14 | EC50 ([18]; c-33-a): 410 nM | EC90 ([18]; time 48 hrs): 1400 nM

Nc1ccn(C[C@@H](CO)OCP(=O)(O)O)c(=O)n1.O.O [CIDOFOVIR]
CC50 [19]: > 300000 nM | Ratio CC50/EC50 [4]: >2 | EC50 [5, 25]: 220000 nM | EC90 [5, 25]: > 300000 nM | EC50 [7]: 150000 nM | Ratio CC50/EC50 [8]: >1 | Ratio CC50/EC50 [9]: >1 | Ratio CC50/EC50 [10]: >2 | Ratio [11]: 1 | Ratio [12]: 1 | CC50 [20]: > 300000 nM | EC50 [14]: 150000 nM | Ratio CC50/EC50 [15]: 1 | EC50 [16, 26]: 260000 nM | EC90 [16, 26]: > 300000 nM | Ratio [17]: 1 | EC50 [18, 27]: > 300000 nM | EC90 [18, 27]: > 300000 nM

CCCCCCCCCCCCCCCCCCOCCOP(=O)(COCCn1cnc2c(=O)[nH]c(N)nc21)OCc1ccccc1 (stereo in doubt; form 3)
CC50 [19]: > 10000 nM | Ratio CC50/EC50 [4]: 120 | EC50 ([5]; c-33-a): 220 nM | EC90 ([5]; time 48 hrs): 1500 nM | CC50 ([6]; pbmc): 40 nM | EC50 [7]: 500 nM | Ratio CC50/EC50 [8]: >45 | selectivity ratio [21]: 16.3 | Ratio CC50/EC50 [9]: >37 | Ratio CC50/EC50 [10]: 170 | selectivity ratio [1]: 190 | Ratio [11]: >7 | CC50 at 168 h [2]: 6100 nM | Ratio [12]: >4 | EC50 [13, 28]: 3 nM | CC50 (HEK293): 83000 nM | EC50 [14]: 690 nM | Ratio CC50/EC50 [15]: >14 | EC50 ([16]; c-33-a): 270 nM | EC90 ([16]; time 48 hrs): 1400 nM | EC50 [3, 24]: 32 nM | Ratio [17]: >7 | EC50 ([18]; c-33-a): 710 nM | EC90 ([18]; time 48 hrs): 2500 nM

CCCCCCCCCCCCCCCCCCOCCOP(=O)(COCCn1cnc2c(=O)[nH]c(N)nc21)Oc1ccccc1 (stereo unspecified)
CC50 [19]: 49000 nM | EC50 [5, 25]: 90 nM | EC90 [5, 25]: 490 nM | EC50 [7]: 9500 nM | Ratio CC50/EC50 [8]: 670 | Ratio CC50/EC50 [9]: 980 | Ratio [11]: 120 | Ratio [12]: 80 | EC50 [14]: 5200 nM | Ratio CC50/EC50 [15]: 490 | EC50 [16, 26]: 60 nM | EC90 [16, 26]: 280 nM | Ratio [17]: 210 | EC50 [18, 27]: 100 nM | EC90 [18, 27]: 610 nM

CCCCCCCCCCCCCCCCCCOCCOP(=O)(COCCn1cnc2c(=O)[nH]c(N)nc21)OCc1ccccc1 (stereo in doubt; form 1) [listing 1 of 2 here]
CC50 (C-33-A): ≥ 10000 nM | Ratio CC50/EC50 [4]: 85 | EC50 ([5]; c-33-a): 40 nM | EC90 ([5]; time 48 hrs): 640 nM | CC50 ([6]; pbmc): 20 nM | Ratio CC50/EC50 [8]: >250 | Ratio CC50/EC50 ([21]; pbmc): 11 | Ratio CC50/EC50 [9]: >100 | Ratio CC50/EC50 [10]: 42 | Ratio CC50/EC50 [1]: 240 | Ratio [11]: >16 | CC50 (HFF): 5200 nM | Ratio [12]: 15 | EC50 ([13]; pbmc): 2 nM | Ratio EC50 (human papillomavirus 11): >300 | CC50 (HEK293): 17000 nM | EC50 [14]: 200 nM | Ratio CC50/EC50 [15]: 61 | EC50 ([16]; c-33-a): 100 nM | EC90 ([16]; time 48 hrs): 590 nM | EC50 ([3]; hff): 22 nM | Ratio [17]: >17 | EC50 ([18]; c-33-a): 180 nM | EC90 ([18]; time 48 hrs): 720 nM

Cc1cn([C@H]2C[C@H](N=[N+]=[N-])[C@@H](CO)O2)c(=O)[nH]c1=O [ZIDOVUDINE]
CC50 ([6]; PBMC cells): > 1000 nM | selectivity ratio [21]: > 250 | EC50 [13, 28]: 4 nM

CCCCCCCCCCCCCCCCCCOCCOP(=O)(COCCn1cnc2c(=O)[nH]c(N)nc21)OCc1ccccc1 (stereo in doubt; form 1) [listing 2 of 2 here]
Stability [22]: 83%

CCCCCCCCCCCCCCCCCCOCCOP(=O)(O)COCCn1cnc2c(=O)[nH]c(N)nc21
Drug uptake [23]: Tde

Reference: ChEMBL document CHEMBL4715800, “Synthesis and Antiviral Evaluation of Octadecyloxyethyl Benzyl 9-[(2-Phosphonomethoxy)ethyl]guanine (ODE-Bn-PMEG), a Potent Inhibitor of Transient HPV DNA Amplification” (J Med Chem, 2016)
